We go through 20 compounds from ChEMBL document CHEMBL1649407, “Part I: Synthesis, cancer chemopreventive activity and molecular docking study of novel quinoxaline derivatives” (Eur J Med Chem, 2011).

As a reminder, the viability is the share of living cells, or the viability signal relative to a control.

Data set [1] in a line: Cytotoxicity against human Raji cells assessed as cell viability at 1000 molar ratio by trypan blue staining method.
The test system of data set [2] is Mus musculus. The data set is described as follows: Inhibition of DMBA-initiated/TPA-promoted carcinogenesis in ICR mouse assessed as mouse bearing papillomas at 85 nmol administered 1 hr before TPA treatment measured after 4 weeks by two-stage carcinogenesis test. In kind it is functional. Also noted: scale not given: the % may be the effect or the level left. Put shortly: (§1)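 Female SPF ICR mice, 6 weeks old, 15 per group, backs shaved. Initiation: topical DMBA (390 nmol) in 0.1 mL acetone. Promotion began one week later: TPA (1.7 nmol) in 0.1 mL acetone, twice weekly. Test compound (85 nmol) in 0.1 mL acetone applied topically 1 h before each promotion. Papilloma-bearing mice and papillomas per mouse scored weekly for 20 weeks. Tumor type confirmed histologically. Student's t-test.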

The test system of data set [3] is Mus musculus. In words: Inhibition of DMBA-initiated/TPA-promoted carcinogenesis in ICR mouse assessed as mouse bearing papillomas at 85 nmol administered 1 hr before TPA treatment measured after 9 weeks by two-stage carcinogenesis test. In kind it is functional. Also noted: scale not given: the % may be the effect or the level left. Put shortly: as §1
Data set [4] has as its system Mus musculus. In words: Inhibition of DMBA-initiated/TPA-promoted carcinogenesis in ICR mouse assessed as mouse bearing papillomas at 85 nmol administered 1 hr before TPA treatment measured after 19 weeks by two-stage carcinogenesis test. In kind it is functional. Also on record: scale not given: the % may be the effect or the level left. In outline: as §1
The test system of data set [5] is Mus musculus. In words: Inhibition of DMBA-initiated/TPA-promoted carcinogenesis in ICR mouse assessed as mouse bearing papillomas at 85 nmol administered 1 hr before TPA treatment measured after 11 weeks by two-stage carcinogenesis test. It is filed as functional. Also noted: scale not given: the % may be the effect or the level left. Put shortly:
as §1

Data set [6] concerns Mus musculus. In words: Inhibition of DMBA-initiated/TPA-promoted carcinogenesis in ICR mouse assessed as mouse bearing papillomas at 85 nmol administered 1 hr before TPA treatment measured after 3 weeks by two-stage carcinogenesis test. In kind it is functional. Also on record: scale not given: the % may be the effect or the level left. In outline:
as §1

Data set [7] deals with Mus musculus. The data set is described as follows: Toxicity in topically treated ICR mouse assessed as inflammation. In kind it is organism-based. The note with it: in vivo, topical_or_ocular. Put shortly:
(§2)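 Treated areas of shaved back skin were inspected during the DMBA/TPA two-stage study, where test compound (85 nmol in acetone) was applied topically before each twice-weekly TPA promotion. Scored for lesional damage and for inflammation (edema, erosion, ulcer).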

The subject of data set [8] is Mus musculus. The data set is described as follows: Inhibition of DMBA-initiated/TPA-promoted carcinogenesis in ICR mouse assessed as mouse bearing papillomas at 85 nmol administered 1 hr before TPA treatment measured after 16 weeks by two-stage carcinogenesis test. In kind it is functional. Also on record: scale not given: the % may be the effect or the level left. Put shortly: as §1

In data set [9] the test system is Mus musculus. The data set is described as follows: Inhibition of DMBA-initiated/TPA-promoted carcinogenesis in ICR mouse assessed as mouse bearing papillomas at 85 nmol administered 1 hr before TPA treatment measured after 12 weeks by two-stage carcinogenesis test. In kind it is functional. Also on record: scale not given: the % may be the effect or the level left. In outline: as §1

Data set [10] relates to Mus musculus. The data set is described as follows: Inhibition of DMBA-initiated/TPA-promoted carcinogenesis in ICR mouse assessed as mouse bearing papillomas at 85 nmol administered 1 hr before TPA treatment measured after 10 weeks by two-stage carcinogenesis test. It is filed as functional. Also noted: scale not given: the % may be the effect or the level left. Put shortly: as §1

In data set [11] the test system is Mus musculus. In words: Inhibition of DMBA-initiated/TPA-promoted carcinogenesis in ICR mouse assessed as mouse bearing papillomas at 85 nmol administered 1 hr before TPA treatment measured after 17 weeks by two-stage carcinogenesis test. It is filed as functional. Also on record: scale not given: the % may be the effect or the level left. In outline: as §1
The subject of data set [12] is Mus musculus. In words: Inhibition of DMBA-initiated/TPA-promoted carcinogenesis in ICR mouse assessed as mouse bearing papillomas at 85 nmol administered 1 hr before TPA treatment measured after 13 weeks by two-stage carcinogenesis test. In kind it is functional. Also on record: scale not given: the % may be the effect or the level left. In outline: as §1
The test system of data set [13] is Mus musculus. The data set is described as follows: Inhibition of DMBA-initiated/TPA-promoted carcinogenesis in ICR mouse assessed as mouse bearing papillomas at 85 nmol administered 1 hr before TPA treatment measured after 8 weeks by two-stage carcinogenesis test. In kind it is functional. Also noted: scale not given: the % may be the effect or the level left. Put shortly: as §1

Data set [14] relates to Mus musculus. In words: Inhibition of DMBA-initiated/TPA-promoted carcinogenesis in ICR mouse assessed as mouse bearing papillomas at 85 nmol administered 1 hr before TPA treatment measured after 1 week by two-stage carcinogenesis test. It is filed as functional. Also noted: scale not given: the % may be the effect or the level left. In outline:
as §1

Data set [15] relates to Mus musculus. The data set is described as follows: Inhibition of DMBA-initiated/TPA-promoted carcinogenesis in ICR mouse assessed as mouse bearing papillomas at 85 nmol administered 1 hr before TPA treatment measured after 18 weeks by two-stage carcinogenesis test. It is filed as functional. Also on record: scale not given: the % may be the effect or the level left. In outline: as §1

Data set [16] deals with Mus musculus. The data set is described as follows: Inhibition of DMBA-initiated/TPA-promoted carcinogenesis in ICR mouse assessed as mouse bearing papillomas at 85 nmol administered 1 hr before TPA treatment measured after 15 weeks by two-stage carcinogenesis test. In kind it is functional. Also on record: scale not given: the % may be the effect or the level left. Put shortly:
as §1

For data set [17], the system named is Mus musculus. In words: Inhibition of DMBA-initiated/TPA-promoted carcinogenesis in ICR mouse assessed as mouse bearing papillomas at 85 nmol administered 1 hr before TPA treatment measured after 6 weeks by two-stage carcinogenesis test. In kind it is functional. Also noted: scale not given: the % may be the effect or the level left. In outline:
as §1

Data set [18] relates to Mus musculus. In words: Inhibition of DMBA-initiated/TPA-promoted carcinogenesis in ICR mouse assessed as mouse bearing papillomas at 85 nmol administered 1 hr before TPA treatment measured after 14 weeks by two-stage carcinogenesis test. Also noted: scale not given: the % may be the effect or the level left. In kind it is functional. Put shortly:
as §1

In data set [19] the test system is Mus musculus. In words: Inhibition of DMBA-initiated/TPA-promoted carcinogenesis in ICR mouse assessed as mouse bearing papillomas at 85 nmol administered 1 hr before TPA treatment measured after 20 weeks by two-stage carcinogenesis test. It is filed as functional. Also noted: scale not given: the % may be the effect or the level left. Put shortly:
as §1

The subject of data set [20] is Mus musculus. The data set is described as follows: Inhibition of DMBA-initiated/TPA-promoted carcinogenesis in ICR mouse assessed as mouse bearing papillomas at 85 nmol administered 1 hr before TPA treatment measured after 5 weeks by two-stage carcinogenesis test. It is filed as functional. Also on record: scale not given: the % may be the effect or the level left. Put shortly: as §1

The subject of data set [21] is Mus musculus. The data set is described as follows: Toxicity in topically treated ICR mouse assessed as lesional damage. The note with it: in vivo, topical_or_ocular. In kind it is organism-based. In outline:
as §2

The species named for data set [22] is Mus musculus. The data set is described as follows: Toxicity in ICR mouse assessed as change in body weight. Conditions: in vivo. It is filed as organism-based. Put shortly: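 Mice from the DMBA/TPA two-stage skin study received topical test compound in acetone before each TPA promotion. Body-weight gain was followed during the 20-week experiment. Food and water ad libitum, five mice per cage at 24 ± 2 °C.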

Data set [23] concerns Mus musculus. The data set is described as follows: Inhibition of DMBA-initiated/TPA-promoted carcinogenesis in ICR mouse assessed as mouse bearing papillomas at 85 nmol administered 1 hr before TPA treatment measured after 2 weeks by two-stage carcinogenesis test. In kind it is functional. Also noted: scale not given: the % may be the effect or the level left. In outline: as §1

Data set [24] deals with Mus musculus. In words: Inhibition of DMBA-initiated/TPA-promoted carcinogenesis in ICR mouse assessed as mouse bearing papillomas at 85 nmol administered 1 hr before TPA treatment measured after 7 weeks by two-stage carcinogenesis test. It is filed as functional. Also on record: scale not given: the % may be the effect or the level left. In outline: as §1

For `c1ccc2nc3c(nc2c1)[nH]c1cccc[n+]13`, the viability at 1000 molar ratio in data set [1] (Raji cells) stood at 60%.
Still for that read-out and setting: the value for `O=c1[nH]c2ccccc2nc1N/N=C/c1ccccc1` was 60%; that for `Clc1nc2ccccc2nc1Sc1nc2ccccc2[nH]1` was 60%.
On the same count and under the same terms, the value for `Oc1nc2ccccc2nc1O` was 60%; that for `C=CCn1c(=O)c(N/N=C/c2ccccc2OC)nc2ccccc21` was 60%; that for `Clc1nc2ccccc2nc1SCc1nc2ccccc2[nH]1` was 60%.
Same read-out and setting: the value for `c1ccc2nc3c(nc2c1)nc1ccccn13` was 60%.
As to `COc1ccccc1/C=N/Nc1nc2ccccc2[nH]c1=O`, the viability at 1000 molar ratio in data set [1] (Raji cells) came to 60%.
On the same count and under the same terms, the same measure for `N#Cc1c(-c2ccc(F)cc2)nc(Sc2nc3ccccc3nc2Cl)[nH]c1=O`: 60%.
The same measure, in the same setting: the value for `O=c1[nH]c2ccccc2nc1Cl` was 50%; that for `Nc1nc2ccccc2[nH]c1=O` was 60%.
Same read-out and setting: the same measure for `CCOC(=O)Cn1c(=O)c(N/N=C/c2ccccc2)nc2ccccc21`: 60%.
As for `Clc1nc2ccccc2nc1Cl`, the viability at 1000 molar ratio in data set [1] (raji) was found to be 50%.
For `CCOC(=O)Cn1c(=O)c(N/N=C/c2ccccc2OC)nc2ccccc21`, in data set [1] (Raji cells), the viability at 1000 molar ratio is 60%.
Same read-out and setting: the value for `NNc1nc2ccccc2[nH]c1=O` was 60%.
The same measure, in the same setting: the value for `N#Cc1c(-c2ccc(O)cc2)nc(Sc2nc3ccccc3nc2Cl)[nH]c1=O` was 60%; that for `C=CCn1c(=O)c(N/N=C/c2ccccc2)nc2ccccc21` was 60%.
On the same count and under the same terms, the value for `CCOC(=O)CN(/N=C/c1ccccc1OC)c1nc2ccccc2n(CC(=O)OCC)c1=O` was 60%.
Turning to `C=CCN(/N=C/c1ccccc1OC)c1nc2ccccc2n(CC=C)c1=O`, the Activity is 0% in the data set with Mus musculus [2]; 13.3% in the data set with Mus musculus [3]; 86.6% with Mus musculus [4]; 26.6% in the data set on Mus musculus [5]; 0% in the data set on Mus musculus [6]; “Non-toxic” in the data set with Mus musculus [7]. Further, the Activity in the data set on Mus musculus [8] amounted to 66.6%; with Mus musculus [9], 33.3%; in the data set with Mus musculus [10], 20%; in the data set on Mus musculus [11] it was 73.3%; in the data set on Mus musculus [12] it was 46.6%; with Mus musculus [13], 13.3%. Further, the Activity in the data set on Mus musculus [14] amounted to 0%; with Mus musculus [15] it was 80%; with Mus musculus [16], 60%; with Mus musculus [17], 0%; in the data set with Mus musculus [18] it was 60%; with Mus musculus [19] it was 86.6%. In addition, the Activity is recorded as 0% in the data set on Mus musculus [20]; “Non-toxic” in the data set with Mus musculus [21]; “Non-toxic” in the data set listed under Mus musculus [22]; 0% in the data set with Mus musculus [23]; 0% in the data set with Mus musculus [24]. Further, in data set [1] (Raji cells), the viability at 1000 molar ratio is 60%.
On to `N#Cc1c(-c2ccccc2)nc(Sc2nc3ccccc3nc2Cl)[nH]c1=O`, for which the viability at 1000 molar ratio in data set [1] (Raji cells) amounted to 60%.
